According to ChEMBL document CHEMBL1926509, “Discovery of pyrazolo[1,5-a]pyridines as p110α-selective PI3 kinase inhibitors” (Bioorg Med Chem, 2012):

Assays:
[1] = tested on: Mus musculus; assay: Toxicity in human HCT116 cells xenografted Rag1 knockout mouse assessed as mortality at 20 mg/kg, ip qd for 14 days; type: organism-based, HCT-116; set-up: dose 20 mg/kg, route intraperitoneal; conditions: in vivo, 336 h
Summary of the method: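 Age-matched specific pathogen-free female Rag1-/- mice bearing subcutaneous HCT-116 tumours (5 × 10⁶ cells inoculated in PBS), n = 7 per group. Drug given ip at 20 mg/kg once daily for 14 days in 7.5% DMSO/42.5% PEG-400/20% 2-hydroxypropyl-β-cyclodextrin/30% water; controls received vehicle alone. Bodyweight recorded daily; mice culled when weight loss exceeded 20% of starting weight.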

[2] = tested on: Mus musculus; assay: Toxicity in human HCT116 cells xenografted Rag1 knockout mouse assessed as body weight loss at 20 mg/kg, ip qd measured up to day 10; type: organism-based, HCT-116; set-up: dose 20 mg/kg, route intraperitoneal; conditions: in vivo
Summary of the method: (§1)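 Female specific-pathogen-free Rag1−/− mice carrying subcutaneous HCT-116 tumours, given 20 mg/kg ip daily for 14 days in a DMSO/PEG-400/hydroxypropyl-β-cyclodextrin/water vehicle; controls received vehicle; n = 7 per group. Bodyweight recorded daily; mice culled if loss exceeded 20% of starting weight.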

[3] = tested on: Mus musculus; assay: Toxicity in human HCT116 cells xenografted Rag1 knockout mouse assessed as body weight loss at 20 mg/kg, ip qd measured after 10 days relative to untreated control; type: organism-based, HCT-116; set-up: dose 20 mg/kg, route intraperitoneal; conditions: in vivo, 240 h; summary of the method: as §1
[4] = tested on: HCT-116; assay: Antitumor activity against human HCT116 cells xenografted in Rag1 knockout mouse assessed as tumor growth inhibition at 20 mg/kg, ip qd for 14 days relative to untreated control; type: functional; conditions: HCT-116, ip, 336 h, route intraperitoneal, read-out: GI
Summary of the method: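 Female specific-pathogen-free Rag1−/− mice, age-matched, inoculated subcutaneously with 5×10⁶ HCT-116 cells in PBS. Dosed ip at 20 mg/kg q.d. for 14 days in 7.5% DMSO/42.5% PEG-400/20% hydroxypropyl-β-cyclodextrin/30% water; controls received vehicle only; n = 7 per group. Tumour volume measured three times weekly; 1-way ANOVA with Holm-Sidak comparison at study end.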

In the case of `Cc1ccc([N+](=O)[O-])cc1S(=O)(=O)N(C)/N=C/c1cnc2ccc(Br)cn12`, the Activity [1] is reported as “Non-toxic”, the Activity [2] is reported as “Non-toxic” and the Activity [3] is reported as 15%. It also gave an inhibition in vivo at 20 mg/kg [4] of 23.2%.
